Measured values from ChEMBL document CHEMBL2384906, “Biological activity, design, synthesis and structure activity relationship of some novel derivatives of curcumin containing sulfonamides” (Eur J Med Chem, 2013).
In brackets after ≈: the same amount, converted by molar mass. Activity calls are given as the source filed them. The rule behind the calls is not given here.

Columns and labels:
[1] = test system: Bacillus cereus; assay: Antimicrobial activity against Bacillus cereus MTCC 7350 assessed as diameter of inhibition zone at 80 uM after 24 hrs by Kirby -Baur disc diffusion method; assay type: functional; settings: MTCC 7350, 24 h, read-out: DIZ
Procedure, shortened: (§1)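 Kirby-Bauer disc diffusion was used. Acetone stocks (160 µM) were serially doubled down to 80, 40 and 20 µM. 4 µL of each went onto 5 mm sterile paper discs, which were dried 30 min at 50 °C. Inoculum was 1.5 × 10⁸ CFU/mL diluted to 3 × 10² CFU/mL, and 50 µL was spread on Mueller-Hinton agar. After 24 h at 37 °C the inhibition-zone diameter was measured. Ciprofloxacin served as positive control.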

[2] = test system: Curvularia lunata; assay: Antifungal activity against Curvularia lunata MTCC 581 after 48 hrs; assay type: functional; settings: MTCC 581, 48 h
[3] = test system: Salmonella typhi; assay: Antimicrobial activity against Salmonella typhi ATCC 23564 assessed as diameter of inhibition zone at 80 uM after 24 hrs by Kirby -Baur disc diffusion method; assay type: functional, Salmonella enterica subsp. enterica serovar Typhi; settings: Salmonella enterica, ATCC 23564, 24 h; read-out: DIZ
[4] = test system: Salmonella typhi; assay: Antimicrobial activity against Salmonella typhi ATCC 23564 assessed as diameter of inhibition zone at 40 uM after 24 hrs by Kirby -Baur disc diffusion method; assay type: functional, Salmonella enterica subsp. enterica serovar Typhi; settings: Salmonella enterica, ATCC 23564, 24 h; read-out: DIZ
[5] = test system: Staphylococcus aureus; assay: Antimicrobial activity against Staphylococcus aureus ATCC 11632 assessed as diameter of inhibition zone at 40 uM after 24 hrs by Kirby -Baur disc diffusion method; assay type: functional; settings: ATCC 11632, 24 h, read-out: DIZ; procedure, shortened: as §1
[6] = test system: Trichoderma viride; assay: Antifungal activity against Trichoderma viride MTCC 1107 after 48 hrs; assay type: functional; settings: MTCC 1107, 48 h
[7] = test system: Bacillus cereus; assay: Antimicrobial activity against Bacillus cereus MTCC 7350 after 24 hrs by broth micro serial dilution method; assay type: functional; settings: MTCC 7350, 24 h
Procedure, shortened: (§2)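 This was broth microdilution in autoclaved Mueller-Hinton broth. 150 µL of compound per well was serially diluted […], and 50 µL of test organism was added. Plates were incubated 24 h at 37 °C and optical density was read.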

[8] = test system: Aspergillus niger; assay: Antifungal activity against Aspergillus niger MTCC 1108 after 48 hrs; assay type: functional; settings: MTCC 1108, 48 h
[9] = test system: Mus musculus; assay: Antiinflammatory activity in mouse assessed as inhibition of carrageenan-induced increase in paw volume at 200 mg/kg administered 1 hr prior to carrageenan challenge measured after 3 hrs relative to control; assay type: functional
Procedure, shortened: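 Mice were fasted 2 h and placed in groups of five. Controls received saline i.p. Phenylbutazone was given at 100 mg/kg i.p., curcumin at 200 mg/kg i.p., and derivatives at 200 mg/kg. After 1 h, 0.1 mL of 1% carrageenan in saline was injected subplantar into the right hind paw. Paw volume was followed by plethysmometer for 3 h, and % inhibition was calculated as (Vc − Vt)/Vc × 100.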

[10] = test system: Staphylococcus aureus; assay: Antimicrobial activity against Staphylococcus aureus ATCC 11632 assessed as diameter of inhibition zone at 20 uM after 24 hrs by Kirby -Baur disc diffusion method; assay type: functional; settings: ATCC 11632, 24 h, read-out: DIZ; procedure, shortened: as §1
[11] = test system: Pseudomonas aeruginosa; assay: Antimicrobial activity against Pseudomonas aeruginosa ATCC 15499 assessed as diameter of inhibition zone at 20 uM after 24 hrs by Kirby -Baur disc diffusion method; assay type: functional; procedure, shortened: as §1
[12] = test system: Pseudomonas aeruginosa; assay: Antimicrobial activity against Pseudomonas aeruginosa ATCC 15499 assessed as diameter of inhibition zone at 80 uM after 24 hrs by Kirby -Baur disc diffusion method; assay type: functional; settings: ATCC 15499, 24 h, read-out: DIZ; procedure, shortened: as §1
[13] = test system: Aspergillus flavus; assay: Antifungal activity against Aspergillus flavus MTCC 1021 assessed as zone of inhibition at 40 uM after 48 hrs by disc diffusion method; assay type: functional; settings: MTCC 1021, 48 h, read-out: IZ
Procedure, shortened: (§3)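 Spores from 4-day potato dextrose agar cultures, suspended in sterile water at 1.5 × 10⁵ CFU/mL. 0.2 mL was spread on potato dextrose agar. 5 mm filter-paper discs soaked with test compound were laid on the lawn. Incubation was 48 h at 28 °C, then the inhibition zone was measured in mm. Fluconazole was the positive control and acetone the negative control.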

[14] = test system: Aspergillus flavus; assay: Antifungal activity against Aspergillus flavus MTCC 1021 assessed as zone of inhibition at 20 uM after 48 hrs by disc diffusion method; assay type: functional; procedure, shortened: as §3
[15] = test system: Escherichia coli; assay: Antimicrobial activity against Escherichia coli ATCC 35218 after 24 hrs by broth micro serial dilution method; assay type: functional; settings: ATCC 35218, 24 h; procedure, shortened: as §2
[16] = test system: Escherichia coli; assay: Antimicrobial activity against Escherichia coli ATCC 35218 assessed as diameter of inhibition zone at 20 uM after 24 hrs by Kirby -Baur disc diffusion method; assay type: functional; settings: ATCC 35218, 24 h, read-out: DIZ; procedure, shortened: as §1
[17] = test system: Escherichia coli; assay: Antimicrobial activity against Escherichia coli ATCC 35218 assessed as diameter of inhibition zone at 40 uM after 24 hrs by Kirby -Baur disc diffusion method; assay type: functional; settings: ATCC 35218, 24 h, read-out: DIZ; procedure, shortened: as §1
[18] = test system: Escherichia coli; assay: Antimicrobial activity against Escherichia coli ATCC 35218 assessed as diameter of inhibition zone at 80 uM after 24 hrs by Kirby -Baur disc diffusion method; assay type: functional; settings: ATCC 35218, 24 h, read-out: DIZ; procedure, shortened: as §1
[19] = test system: Salmonella typhi; assay: Antimicrobial activity against Salmonella typhi ATCC 23564 after 24 hrs by broth micro serial dilution method; assay type: functional, Salmonella enterica subsp. enterica serovar Typhi; settings: Salmonella enterica, ATCC 23564, 24 h
[20] = test system: Curvularia lunata; assay: Antifungal activity against Curvularia lunata MTCC 581 assessed as zone of inhibition at 80 uM after 48 hrs by disc diffusion method; assay type: functional; settings: MTCC 581, 48 h, read-out: IZ; procedure, shortened: as §3
[21] = test system: HepG2; assay: Cytotoxicity against human HepG2 cells after 24 hrs by MTT assay; assay type: functional, cell-based
Procedure, shortened: (§4)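 The MTT assay seeded 5 × 10⁴ cells per well and grew them 24 h in RPMI 1640 with compound at 2.5–200 µM. Medium without cells was the blank and adriamycin the positive control. MTT was added for 4 h at 37 °C, formazan was solubilised, and absorbance was read at 570 nm. IC50 is the concentration that cuts viability 50% against untreated cells.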

[22] = test system: Aspergillus flavus; assay: Antifungal activity against Aspergillus flavus MTCC 1021 after 48 hrs; assay type: functional; settings: MTCC 1021, 48 h
[23] = test system: Pseudomonas aeruginosa; assay: Antimicrobial activity against Pseudomonas aeruginosa ATCC 15499 after 24 hrs by broth micro serial dilution method; assay type: functional; settings: ATCC 15499, 24 h; procedure, shortened: as §2
[24] = test system: HCT-116; assay: Cytotoxicity against human HCT116 cells after 24 hrs by MTT assay; assay type: functional, cell-based; procedure, shortened: as §4
[25] = test system: Curvularia lunata; assay: Antifungal activity against Curvularia lunata MTCC 581 assessed as zone of inhibition at 40 uM after 48 hrs by disc diffusion method; assay type: functional; settings: MTCC 581, 48 h, read-out: IZ; procedure, shortened: as §3
[26] = test system: Trichoderma viride; assay: Antifungal activity against Trichoderma viride MTCC 1107 assessed as zone of inhibition at 20 uM after 48 hrs by disc diffusion method; assay type: functional; settings: MTCC 1107, 48 h, read-out: IZ; procedure, shortened: as §3
[27] = test system: Staphylococcus aureus; assay: Antimicrobial activity against Staphylococcus aureus ATCC 11632 after 24 hrs by broth micro serial dilution method; assay type: functional; settings: ATCC 11632, 24 h; procedure, shortened: as §2
[28] = test system: Staphylococcus aureus; assay: Antimicrobial activity against Staphylococcus aureus ATCC 11632 assessed as diameter of inhibition zone at 80 uM after 24 hrs by Kirby -Baur disc diffusion method; assay type: functional; settings: ATCC 11632, 24 h, read-out: DIZ; procedure, shortened: as §1
[29] = test system: Bacillus cereus; assay: Antimicrobial activity against Bacillus cereus MTCC 7350 assessed as diameter of inhibition zone at 40 uM after 24 hrs by Kirby -Baur disc diffusion method; assay type: functional; settings: MTCC 7350, 24 h, read-out: DIZ; procedure, shortened: as §1
[30] = test system: Bacillus cereus; assay: Antimicrobial activity against Bacillus cereus MTCC 7350 assessed as diameter of inhibition zone at 20 uM after 24 hrs by Kirby -Baur disc diffusion method; assay type: functional; settings: MTCC 7350, 24 h, read-out: DIZ; procedure, shortened: as §1
[31] = test system: QG-56; assay: Cytotoxicity against human QG56 cells after 24 hrs by MTT assay; assay type: functional, cell-based; procedure, shortened: as §4
[32] = test system: Salmonella typhi; assay: Antimicrobial activity against Salmonella typhi ATCC 23564 assessed as diameter of inhibition zone at 20 uM after 24 hrs by Kirby -Baur disc diffusion method; assay type: functional, Salmonella enterica subsp. enterica serovar Typhi; settings: Salmonella enterica, ATCC 23564, 24 h; read-out: DIZ
[33] = test system: Curvularia lunata; assay: Antifungal activity against Curvularia lunata MTCC 581 assessed as zone of inhibition at 20 uM after 48 hrs by disc diffusion method; assay type: functional; settings: MTCC 581, 48 h, read-out: IZ; procedure, shortened: as §3
[34] = test system: Aspergillus niger; assay: Antifungal activity against Aspergillus niger MTCC 1108 assessed as zone of inhibition at 80 uM after 48 hrs by disc diffusion method; assay type: functional; settings: MTCC 1108, 48 h, read-out: IZ; procedure, shortened: as §3
[35] = test system: Trichoderma viride; assay: Antifungal activity against Trichoderma viride MTCC 1107 assessed as zone of inhibition at 40 uM after 48 hrs by disc diffusion method; assay type: functional; settings: MTCC 1107, 48 h, read-out: IZ; procedure, shortened: as §3
[36] = test system: Aspergillus flavus; assay: Antifungal activity against Aspergillus flavus MTCC 1021 assessed as zone of inhibition at 80 uM after 48 hrs by disc diffusion method; assay type: functional; settings: MTCC 1021, 48 h, read-out: IZ; procedure, shortened: as §3
[37] = test system: Pseudomonas aeruginosa; assay: Antimicrobial activity against Pseudomonas aeruginosa ATCC 15499 assessed as diameter of inhibition zone at 40 uM after 24 hrs by Kirby -Baur disc diffusion method; assay type: functional; settings: ATCC 15499, 24 h, read-out: DIZ; procedure, shortened: as §1
[38] = test system: Trichoderma viride; assay: Antifungal activity against Trichoderma viride MTCC 1107 assessed as zone of inhibition at 80 uM after 48 hrs by disc diffusion method; assay type: functional; settings: MTCC 1107, 48 h, read-out: IZ; procedure, shortened: as §3
[39] = test system: HeLa; assay: Cytotoxicity against human HeLa cells after 24 hrs by MTT assay; assay type: functional, cell-based; procedure, shortened: as §4
[40] = test system: Aspergillus niger; assay: Antifungal activity against Aspergillus niger MTCC 1108 assessed as zone of inhibition at 20 uM after 48 hrs by disc diffusion method; assay type: functional; settings: MTCC 1108, 48 h, read-out: IZ; procedure, shortened: as §3
[41] = test system: Aspergillus niger; assay: Antifungal activity against Aspergillus niger MTCC 1108 assessed as zone of inhibition at 40 uM after 48 hrs by disc diffusion method; assay type: functional; settings: MTCC 1108, 48 h, read-out: IZ; procedure, shortened: as §3

## COc1cc(/C=C/C(O)=C/C(/C=C/c2ccc(O)c(OC)c2)=N/c2ccc(S(=O)(=O)Nc3ccccn3)cc2)ccc1O
[1]
  zone of inhibition at 80 µM: 19 mm
[2]
  MIC: > 80 µM
[3]
  zone of inhibition at 80 µM: 18 mm
[4]
  zone of inhibition at 40 µM: 14 mm
[5]
  zone of inhibition at 40 µM: 17 mm
[6]
  MIC: 20 µM (≈ 12 µg/mL)
[7]
  MIC: 20 µM (≈ 12 µg/mL)
[8]
  MIC: 40 µM (≈ 24 µg/mL)
[9]
  inhibition in vivo at 200 mg/kg: 37%
[10]
  zone of inhibition at 20 µM: 11 mm
[11]
  diameter of the inhibition zone (DIZ): inactive
[12]
  zone of inhibition at 80 µM: 13 mm
[13]
  zone of inhibition at 40 µM: 9 mm
[14]
  inhibition zone (IZ): inactive
[15]
  MIC: 20 µM (≈ 12 µg/mL)
[16]
  zone of inhibition at 20 µM: 15 mm
[17]
  zone of inhibition at 40 µM: 19 mm
[18]
  zone of inhibition at 80 µM: 20 mm
[19]
  MIC: 20 µM (≈ 12 µg/mL)
[20]
  zone of inhibition at 80 µM: 12 mm
[21]
  IC50: 25 µM
[22]
  MIC: > 80 µM
[23]
  MIC: 20 µM (≈ 12 µg/mL)
[24]
  IC50: 25 µM
[25]
  zone of inhibition at 40 µM: 9 mm
[26]
  zone of inhibition at 20 µM: 10 mm
[27]
  MIC: 20 µM (≈ 12 µg/mL)
[28]
  zone of inhibition at 80 µM: 18 mm
[29]
  zone of inhibition at 40 µM: 16 mm
[30]
  zone of inhibition at 20 µM: 11 mm
[31]
  IC50: 50 µM
[32]
  zone of inhibition at 20 µM: 11 mm
[33]
  zone of inhibition at 20 µM: 9 mm
[34]
  zone of inhibition at 80 µM: 14 mm
[35]
  zone of inhibition at 40 µM: 13 mm
[36]
  zone of inhibition at 80 µM: 12 mm
[37]
  zone of inhibition at 40 µM: 11 mm
[38]
  zone of inhibition at 80 µM: 17 mm
[39]
  IC50: 50 µM
[40]
  zone of inhibition at 20 µM: 9 mm
[41]
  zone of inhibition at 40 µM: 12 mm
